The target in assay [1] is T1, Muscarinic acetylcholine receptor M1 (Homo sapiens, UniProt P11229).
T1 sequence (P11229 whole entry): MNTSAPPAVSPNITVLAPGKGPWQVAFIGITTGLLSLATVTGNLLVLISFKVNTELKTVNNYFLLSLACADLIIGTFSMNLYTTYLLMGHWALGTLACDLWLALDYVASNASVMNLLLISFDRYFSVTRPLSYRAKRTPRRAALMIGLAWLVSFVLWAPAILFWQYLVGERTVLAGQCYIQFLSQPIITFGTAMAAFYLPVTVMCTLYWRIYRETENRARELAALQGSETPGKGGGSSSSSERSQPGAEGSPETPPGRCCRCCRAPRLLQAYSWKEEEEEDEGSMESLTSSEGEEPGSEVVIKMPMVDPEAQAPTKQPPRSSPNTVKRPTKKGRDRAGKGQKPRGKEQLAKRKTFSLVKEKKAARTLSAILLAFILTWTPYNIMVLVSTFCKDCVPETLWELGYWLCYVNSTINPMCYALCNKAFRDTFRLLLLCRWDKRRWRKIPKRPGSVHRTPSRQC
The experiment in a line: Displacement of [3H]NMS from human M1 AChR expressed in CHO cell membranes after 1 to 2 hrs by liquid scintillation spectrometry method. The assay is classed as cell-based. In general terms: In a radioligand displacement assay an active substance lowers the binding of a labelled ligand.

In assay [2] the target is T2, Muscarinic acetylcholine receptor M2 (Homo sapiens, UniProt P08172).
T2 sequence (P08172 whole entry): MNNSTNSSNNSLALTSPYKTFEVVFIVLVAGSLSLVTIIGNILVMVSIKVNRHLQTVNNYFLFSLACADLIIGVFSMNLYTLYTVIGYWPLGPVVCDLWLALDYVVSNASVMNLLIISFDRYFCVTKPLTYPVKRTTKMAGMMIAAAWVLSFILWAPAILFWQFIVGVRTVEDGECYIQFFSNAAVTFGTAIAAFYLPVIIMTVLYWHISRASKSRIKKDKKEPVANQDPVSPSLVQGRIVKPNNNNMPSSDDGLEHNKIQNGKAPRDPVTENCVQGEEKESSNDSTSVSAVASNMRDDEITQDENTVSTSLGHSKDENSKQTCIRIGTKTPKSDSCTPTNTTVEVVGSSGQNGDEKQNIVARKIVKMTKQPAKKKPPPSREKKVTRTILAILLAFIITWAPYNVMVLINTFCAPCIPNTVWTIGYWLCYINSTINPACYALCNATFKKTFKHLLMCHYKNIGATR
The experiment in a line: Displacement of [3H]NMS from human M2 AChR expressed in CHO cell membranes after 1 to 2 hrs by liquid scintillation spectrometry method. The procedure, abridged: (§1)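 CHO membranes expressing the human subtype (20 µg protein/well) with 0.3 nM [3H]NMS and analog (1 nM–100 µM) in 50 mM Tris-HCl pH 7.4, 2 h at 25 °C. […] Filtered on GF/B, washed, counted by scintillation. IC50 taken from curves to give Ki; three independent experiments in duplicate.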

For assay [3], the target named is T3, Muscarinic acetylcholine receptor M2 (Homo sapiens) (UniProt P08172).
T3 sequence (whole entry): T2 sequence (P08172 whole entry)
The experiment in a line: Displacement of [3H]NMS from human M2 AChR expressed in CHO cell membranes at 100 uM after 1 to 2 hrs by liquid scintillation spectrometry method relative to control. In a few lines: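 CHO membranes expressing the human subtype (20 µg protein/well) with 0.3 nM [3H]NMS and analog (1 nM–100 µM) in 50 mM Tris-HCl pH 7.4, 2 h at 25 °C. Filtered on GF/B, washed, counted by scintillation. IC50 taken from curves to give Ki; three independent experiments in duplicate.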

For assay [4], the target named is T4, Muscarinic acetylcholine receptor M3 (Homo sapiens, UniProt P20309). The experiment in a line: Displacement of [3H]NMS from human M3 AChR expressed in CHO cell membranes after 1 to 2 hrs by liquid scintillation spectrometry method. The assay is classed as cell-based.
Target sequence in this assay (P20309 whole entry): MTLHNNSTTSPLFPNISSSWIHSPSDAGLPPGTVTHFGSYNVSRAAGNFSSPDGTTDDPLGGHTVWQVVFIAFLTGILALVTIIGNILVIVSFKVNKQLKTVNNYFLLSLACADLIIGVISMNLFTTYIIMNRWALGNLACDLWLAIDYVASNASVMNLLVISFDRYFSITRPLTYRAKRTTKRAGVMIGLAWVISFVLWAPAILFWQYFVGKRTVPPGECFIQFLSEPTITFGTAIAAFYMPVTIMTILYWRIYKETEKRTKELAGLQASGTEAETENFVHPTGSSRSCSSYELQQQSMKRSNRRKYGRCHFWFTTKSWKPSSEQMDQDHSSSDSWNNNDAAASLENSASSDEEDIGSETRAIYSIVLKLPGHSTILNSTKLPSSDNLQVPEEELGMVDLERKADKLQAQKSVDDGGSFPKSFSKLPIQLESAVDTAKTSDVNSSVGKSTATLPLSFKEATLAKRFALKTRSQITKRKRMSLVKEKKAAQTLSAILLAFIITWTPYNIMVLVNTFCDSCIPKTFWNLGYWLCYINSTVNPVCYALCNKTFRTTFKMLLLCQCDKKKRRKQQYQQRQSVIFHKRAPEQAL
In assay [5] the target is T5, Muscarinic acetylcholine receptor M5 (Homo sapiens, UniProt P08912).
T5 sequence (P08912 whole entry): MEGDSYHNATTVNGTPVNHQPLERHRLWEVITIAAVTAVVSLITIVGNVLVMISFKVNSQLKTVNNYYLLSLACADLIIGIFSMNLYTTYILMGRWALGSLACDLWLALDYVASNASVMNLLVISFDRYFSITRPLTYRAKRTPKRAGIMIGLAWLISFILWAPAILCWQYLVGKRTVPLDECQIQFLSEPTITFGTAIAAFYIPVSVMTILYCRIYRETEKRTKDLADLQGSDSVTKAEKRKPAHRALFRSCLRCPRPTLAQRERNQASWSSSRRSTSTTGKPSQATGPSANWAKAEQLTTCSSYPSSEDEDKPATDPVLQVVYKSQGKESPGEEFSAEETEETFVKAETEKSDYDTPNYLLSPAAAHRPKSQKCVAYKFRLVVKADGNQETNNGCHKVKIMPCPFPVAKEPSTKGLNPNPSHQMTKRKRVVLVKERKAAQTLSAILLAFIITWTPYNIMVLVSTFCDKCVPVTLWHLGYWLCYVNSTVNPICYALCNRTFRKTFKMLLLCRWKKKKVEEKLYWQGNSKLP
The experiment in a line: Displacement of [3H]NMS from human M5 AChR expressed in CHO cell membranes after 1 to 2 hrs by liquid scintillation spectrometry method. In a few lines: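 CHO membranes expressing human M5 (10 µg protein/well) with 0.3 nM [3H]NMS and analog (1 nM–100 µM) in 50 mM Tris-HCl pH 7.4, 2 h at 25 °C. Filtered on GF/B, counted by scintillation. IC50 converted to Ki; three independent experiments in duplicate.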

Assay [6] deals with T6, Muscarinic acetylcholine receptor M5 (Homo sapiens) (UniProt P08912).
T6 sequence (whole entry): T5 sequence (P08912 whole entry)
The experiment in a line: Displacement of [3H]NMS from human M5 AChR expressed in CHO cell membranes at 100 uM after 1 to 2 hrs by liquid scintillation spectrometry method relative to control. In a few lines:
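CHO membranes expressing human M5 (10 µg protein/well) with 0.3 nM [3H]NMS and analog (1 nM–100 µM) in 50 mM Tris-HCl pH 7.4, 2 h at 25 °C. […] Filtered on GF/B, counted by scintillation. IC50 converted to Ki; three independent experiments in duplicate.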

For assay [7], the species on record is Homo sapiens. The experiment in a line: Selectivity ratio of Ki for displacement of [3H]NMS from human M1 AChR expressed in CHO cell membranes to Ki for displacement of [3H]NMS from human M5 AChR expressed in CHO cell membranes.
The species named for assay [8] is Homo sapiens. The experiment in a line: Selectivity ratio of Ki for displacement of [3H]NMS from human M2 AChR expressed in CHO cell membranes to Ki for displacement of [3H]NMS from human M3 AChR expressed in CHO cell membranes.
The target in assay [9] is T7, Muscarinic acetylcholine receptor M1 (Homo sapiens) (UniProt P11229).
T7 sequence (whole entry): T1 sequence (P11229 whole entry)
As to conditions: CHO, at 100 µM.

The target in assay [10] is T4, Muscarinic acetylcholine receptor M3. The conditions noted are these: CHO, at 100 µM.
Target sequence in this assay (P20309 whole entry, looked up): as the sequence (P20309 whole entry) above
The target of assay [11] is T8, Muscarinic acetylcholine receptor M4 (Homo sapiens, UniProt P08173).
T8 sequence (P08173 whole entry): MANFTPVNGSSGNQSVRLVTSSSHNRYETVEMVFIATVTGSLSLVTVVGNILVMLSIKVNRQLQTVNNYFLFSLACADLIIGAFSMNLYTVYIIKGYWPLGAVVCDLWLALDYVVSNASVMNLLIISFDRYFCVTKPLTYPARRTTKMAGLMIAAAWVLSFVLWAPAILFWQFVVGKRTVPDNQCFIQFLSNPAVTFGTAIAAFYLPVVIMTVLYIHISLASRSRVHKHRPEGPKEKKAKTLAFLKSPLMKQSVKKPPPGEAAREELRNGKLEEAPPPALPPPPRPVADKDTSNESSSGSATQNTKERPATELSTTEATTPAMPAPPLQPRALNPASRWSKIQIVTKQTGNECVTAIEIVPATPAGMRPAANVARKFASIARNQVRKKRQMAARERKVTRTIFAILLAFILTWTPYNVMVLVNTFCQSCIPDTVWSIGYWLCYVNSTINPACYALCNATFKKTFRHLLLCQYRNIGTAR
The experiment in a line: Displacement of [3H]NMS from human M4 AChR expressed in CHO cell membranes after 1 to 2 hrs by liquid scintillation spectrometry method. In a few lines: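 Human M4-expressing CHO membranes (20 µg protein/well) incubated 2 h at 25 °C with 0.3 nM [3H]NMS and analog (1 nM–100 µM) in 50 mM Tris–HCl pH 7.4. […] Filtered, washed, counted by scintillation. IC50 taken from inhibition curves, Ki from three independent duplicate experiments (mean ± SEM).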

For assay [12], the target named is T9, Muscarinic acetylcholine receptor M4 (Homo sapiens) (UniProt P08173).
T9 sequence (whole entry): T8 sequence (P08173 whole entry)
The experiment in a line: Displacement of [3H]NMS from human M4 AChR expressed in CHO cell membranes at 100 uM after 1 to 2 hrs by liquid scintillation spectrometry method relative to control. The procedure, abridged: as §1

Assay [13] addresses T10, Muscarinic acetylcholine receptor (Rattus norvegicus) (UniProt P08482+P08483+P08485+P08911+P10980). The conditions noted are these: 1 uM.
In assay [14] the target is T10, Muscarinic acetylcholine receptor (Rattus norvegicus). As to conditions: 10 uM.

A word on the Ki: it is the dissociation constant of the complex between target and ligand, obtained from inhibition or displacement. Lower therefore signals tighter binding. For `Cc1ccc(COC(=O)N(c2ccccc2)C2CN3CCC2CC3)cc1F` (centres undefined), the inhibitory constant (Ki) is 40 nM in [1], 30 nM in [2], 20 nM in assay [4] and 30 nM in assay [5]. Besides, the Imax in [3] was determined as 99.7%; in [6], 97.4%; in [9] it was 100%; in assay [10] it was 99%. Also, the Ratio Ki is 1.2 in assay [7] and 1.3 in [8].
Turning to `O=C(OCc1ccc2c(c1)OCO2)N(c1ccccc1)C1CN2CCC1CC2` (centres undefined), the Ki in [1] is 30 nM; in assay [2], 30 nM; in assay [4], 19 nM; in assay [5], 40 nM. Also, the Imax in [3] was determined as 99.4%; in [6] it was 99.7%; in [9], 100%; in assay [10] it was 99.9%. Besides, the results for the Ratio Ki in [7] and in assay [8] were 0.8 and 1.7, respectively.
As to `COc1ccc(CCN(C(=O)OC2CN3CCC2CC3)c2ccccc2)cc1OC` (racemic), the inhibition constant (Ki) was found to be 95 nM in assay [1], 350 nM in assay [2], 60 nM in assay [4] and 65 nM in assay [5]. Also, the Imax in assay [3] worked out at 98.6%; in [6], 99.8%; in [9], 100%; in assay [10], 99.7%. In addition, the results for the Ratio Ki in assay [7] and in [8] were 1.5 and 5.7, respectively.
`COc1ccc(CCN(C(=O)OC2CN3CCC2CC3)c2ccccc2)cc1` (racemic): the inhibition constant (Ki) in assay [1] amounted to 10 nM; in [2] it was 130 nM; in assay [4], 8 nM; in assay [5], 10 nM; in assay [11], 25 nM. The Imax stood at 99.7% in assay [3]; 100% in assay [6]; 99.9% in assay [12]; 100% in assay [9]; 99.9% in assay [10]. The Ratio Ki in [7] amounted to 1; in assay [8], 17.1.
Take `O=C(OCc1ccccc1)N(c1ccccc1)C1CN2CCC1CC2` (centres undefined): the Ki in assay [1] was 190 nM; in [2], 120 nM; in [4], 90 nM; in assay [5], 150 nM. Besides, the Imax in assay [3] was determined as 99.4%; in [6] it was 97.2%; in assay [9], 99.5%; in assay [10], 98.6%. In addition, the Ratio Ki in assay [7] was 1.3; in assay [8], 1.2.
Consider `O=C(OCCCc1ccc(Cl)c(Cl)c1)N(c1ccccc1)C1CN2CCC1CC2` (centres undefined), for which the Ki worked out at 170 nM in assay [1], 300 nM in assay [2], 60 nM in [4] and 130 nM in assay [5]. For the same compound, the Imax came out at 99.9% in assay [3], 99.4% in [6], 100% in assay [9] and 100% in assay [10]. The figures for the Ratio Ki in assay [7] and in [8] were 1.3 and 4.7, respectively.
With `O=C(OCc1ccc(Cl)c(Cl)c1)N(c1ccccc1)C1CN2CCC1CC2` (centres undefined), the Ki was 60 nM in [1], 220 nM in assay [2], 70 nM in [4] and 60 nM in assay [5]. The Imax was 97.5% in assay [3], 98.6% in assay [6], 100% in assay [9] and 95.8% in assay [10]. The Ratio Ki in [7] is 0.9; in assay [8], 3.3.
As usually defined, the inhibition is the drop in the measured response relative to a control, in per cent. Lower therefore signals little suppression. On to `CN1[C@@H]2C[C@H](OC(=O)[C@H](CO)c3ccccc3)C[C@H]1[C@@H]1O[C@@H]12`, for which the inhibition in [13] was 51%; in [14], 59%.
Consider `COc1ccc(COC(=O)N(c2ccccc2)C2CN3CCC2CC3)cc1F` (centres undefined), for which the inhibition constant Ki in assay [1] is 70 nM; in assay [2], 100 nM; in assay [4] it was 50 nM; in [5] it was 40 nM. For the same compound, the Imax amounted to 98.8% in [3], 96.7% in [6], 99.5% in assay [9] and 100% in assay [10]. The Ratio Ki in [7] worked out at 1.5; in assay [8] it was 1.8.

(Values after ChEMBL document CHEMBL4371071, “Muscarinic agonist, (±)-quinuclidin-3-yl-(4-fluorophenethyl)(phenyl)carbamate: High affinity, but low subtype selectivity for human M1 - M5 muscarinic acetylcholine receptors” (Bioorg Med Chem Lett, 2019).)
